{"source": "ChEMBL document CHEMBL4842317", "about": "“Discovery of novel 3-hydroxyandrosta-5,7-Diene-17-Carboxylic acid derivatives as anti-inflammatory bowel diseases (IBD) agents” (Eur J Med Chem, 2021)", "key": {"RAW264.7 [1]": {"system": "RAW264.7", "assay": "Antiinflammatory activity against mouse RAW264.7 cells assessed as decrease in LPS-induced NF-kappB mRNA expression in presence of LPS by qRT-PCR analysis", "type": "functional, cell-based", "settings": "dose 0.31-20 µM", "how_it_was_run": "(§1)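 RAW 264.7 cells are grown 12 h in six-well plates, then exposed to LPS (100 ng/ml) plus compound for 8 h. Reverse transcription is followed by SYBR Green qPCR with GAPDH as internal control. Relative expression is calculated by 2^-ΔΔCT versus the untreated control. Mean + SD from three independent experiments.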"}, "Mus musculus [2]": {"system": "Mus musculus", "assay": "Antiinflammatory activity against DSS-induced colitis C57BL/6 mouse assessed as decrease in p-p65 level in colon at 50 mg/kg, ip administered for 7 days by western blot analysis", "type": "functional, organism-based", "settings": "time 7.0 day", "how_it_was_run": "(§2)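 Male C57BL/6 mice, 6 weeks old, 5 per group, given 3.5% DSS solution plus daily intraperitoneal drug (100 μL, in saline/castor oil/ethanol/DMSO 70:10:15:5) for 7 days. Colons collected after sacrifice. IL-1β is normalised per milligram of colonic protein. p-IκB-α and p-p65 in colonic protein are measured by Western blot. Bars give mean + SD.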"}, "RAW264.7 [3]": {"system": "RAW264.7", "assay": "Inhibition of PI3K/Akt signaling in mouse RAW264.7 cells assessed as inhibition of LPS-induced NFkappB p-p65 accumulation in presence of LPS by western blot analysis", "type": "cell-based", "settings": "dose 0.31-20 µM", "how_it_was_run": "(§3)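 Lysates of LPS-stimulated RAW 264.7 cells (20–30 μg protein) are run on 10% SDS-PAGE, blotted, blocked with 5% milk, probed overnight at 4 °C (1:5,000), then detected with HRP secondary and ECL. Actin, GAPDH or H3 (nuclear fraction) serve as loading controls, with densitometry ratios. Blots are representative of three independent experiments; mean + SD (n = 3).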"}, "Mus musculus [4]": {"system": "Mus musculus", "assay": "Antiinflammatory activity against DSS-induced colitis C57BL/6 mouse assessed as decrease in IL-1beta level in colon at 50 mg/kg, ip administered for 7 days", "type": "functional, organism-based", "settings": "time 7.0 day", "how_it_was_run": "as §2"}, "RAW264.7 [5]": {"system": "RAW264.7", "assay": "Inhibition of PI3K/Akt signaling in mouse RAW264.7 cells assessed as inhibition of LPS-induced Akt phosphorylation by measuring increase in Akt level at 1.25 uM in presence of LPS by western blot analysis", "type": "cell-based", "how_it_was_run": "as §3"}, "RAW264.7 [6]": {"system": "RAW264.7", "assay": "Antiinflammatory activity against mouse RAW264.7 cells assessed as inhibition of LPS-induced IL-1 beta production measured after 24 hrs in presence of LPS by ELISA", "type": "functional, cell-based", "settings": "dose 0.31-20 µM", "how_it_was_run": "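RAW 264.7 cells are seeded at 2 × 10^5 per well, grown 12 h, and given 100 ng/mL LPS with compound at 0.31 to 20 μM for 24 h. Supernatant IL-1β and IL-6 are quantified by ELISA. Mean + SD, n = 3.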"}, "RAW264.7 [7]": {"system": "RAW264.7", "assay": "Antiinflammatory activity against mouse RAW264.7 cells assessed as inhibition of LPS-induced COX2 mRNA expression at 20 uM incubated for 8 hrs in presence of LPS by qRT-PCR analysis", "type": "functional, cell-based", "how_it_was_run": "as §1"}, "Mus musculus [8]": {"system": "Mus musculus", "assay": "Antiinflammatory activity against DSS-induced colitis C57BL/6 mouse assessed as decrease in IL-1beta level in colon at 25 mg/kg, ip administered for 7 days", "type": "functional, organism-based", "settings": "time 7.0 day", "how_it_was_run": "as §2"}, "RAW264.7 [9]": {"system": "RAW264.7", "assay": "Antiinflammatory activity against mouse RAW264.7 cells assessed as inhibition of LPS-induced MCP-1 mRNA expression at 20 uM in presence of LPS by qRT-PCR analysis", "type": "functional, cell-based", "how_it_was_run": "as §1"}, "RAW264.7 [10]": {"system": "RAW264.7", "assay": "Inhibition of PI3K/Akt signaling in mouse RAW264.7 cells assessed as inhibition of LPS-induced Akt phosphorylation at 1.25 uM in presence of LPS by western blot analysis", "type": "cell-based", "how_it_was_run": "as §3"}, "RAW264.7 [11]": {"system": "RAW264.7", "assay": "Antiinflammatory activity against mouse RAW264.7 cells assessed as decrease in LPS-induced TNF-alpha mRNA expression at 20 uM in presence of LPS by qRT-PCR analysis", "type": "functional, cell-based", "how_it_was_run": "as §1"}, "Mus musculus [12]": {"system": "Mus musculus", "assay": "Antiinflammatory activity against DSS-induced colitis C57BL/6 mouse model assessed as attenuation of colon length shortening at 50 mg/kg, ip administered for 7 days", "type": "functional, organism-based", "settings": "time 7.0 day", "how_it_was_run": "(§4)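 Male C57BL/6 mice, 6 weeks old, 5 per group, given 3.5% DSS in drinking solution with intraperitoneal drug in saline/castor oil/ethanol/DMSO (70:10:15:5) daily for 7 days. Colons are photographed after sacrifice by cervical dislocation for gross assessment.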"}, "RAW264.7 [13]": {"system": "RAW264.7", "assay": "Cytotoxicity against mouse RAW264.7 cells assessed as reduction in cell viability at 3 to 100 uM incubated for 24 hrs by MTT assay", "type": "cell-based", "settings": "raw264.7, 24 h, dose 3-100 µM", "how_it_was_run": "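RAW 264.7 cells are seeded at 1.0 × 10^4 per well and incubated overnight. Compounds are added at concentrations from 100 μM downward, with or without LPS (100 ng/mL), for 24 h. MTT (0.5 mg/mL) is added for 4 h and the formazan is dissolved in DMSO for the read-out.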"}, "RAW264.7 [14]": {"system": "RAW264.7", "assay": "Inhibition of PI3K/Akt signaling in mouse RAW264.7 cells assessed as inhibition of LPS-induced NFkappB p-p65 accumulation at 1.25 uM in presence of LPS by western blot analysis", "type": "cell-based", "how_it_was_run": "as §3"}, "RAW264.7 [15]": {"system": "RAW264.7", "assay": "Antiinflammatory activity against mouse RAW264.7 cells assessed as inhibition of LPS-induced NO production at 20 uM after 24 hrs by Griess assay", "type": "functional", "how_it_was_run": "(§5)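 RAW 264.7 cells (1 × 10^5 cells/mL) are cultured 24 h, stimulated with LPS (100 ng/mL final), and treated with compounds from 100 μM downward for 24 h in DMEM with 10% FBS. Medium nitrite is measured by Griess reaction (sulfanilamide, naphthylethylenediamine, phosphoric acid, 10 min, room temperature, dark). Mean + SD from three independent experiments.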"}, "Mus musculus [16]": {"system": "Mus musculus", "assay": "Antiinflammatory activity against DSS-induced colitis C57BL/6 mouse model assessed as colon with intact structure with few inflammatory cells at 50 to 100 mg/kg, ip administered for 7 days by hematoxylin and eosin staining based microscopic analysis", "type": "functional, organism-based", "settings": "dose 50-100 mg/kg, time 7.0 day", "how_it_was_run": "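DSS colitis (3.5% DSS, male C57BL/6 mice, n=5 per group) with 7-day intraperitoneal dosing in saline/castor oil/ethanol/DMSO vehicle. Colons are fixed in formalin, paraffin-embedded and stained with H&E (viewed at 200X). Separately, sections undergo CD86 immunohistochemistry (citrate antigen retrieval, 3% H2O2 block, 1:200 primary and HRP secondary, hematoxylin counterstain) viewed at 400X.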"}, "RAW264.7 [17]": {"system": "RAW264.7", "assay": "Antiinflammatory activity against mouse RAW264.7 cells assessed as inhibition of LPS-induced NO production measured after 24 hrs by Griess assay", "type": "functional, cell-based", "settings": "RAW264.7, 24 h", "how_it_was_run": "as §5"}, "Mus musculus [18]": {"system": "Mus musculus", "assay": "Antiinflammatory activity against DSS-induced colitis C57BL/6 mouse assessed as decrease in p-IkB alpha level in colon at 25 mg/kg, ip administered for 7 days by western blot analysis", "type": "functional, organism-based", "settings": "time 7.0 day", "how_it_was_run": "as §2"}, "Mus musculus [19]": {"system": "Mus musculus", "assay": "Antiinflammatory activity against DSS-induced colitis C57BL/6 mouse model assessed as attenuation of colon length shortening at 25 mg/kg, ip administered for 7 days", "type": "functional, organism-based", "settings": "time 7.0 day", "how_it_was_run": "as §4"}, "Mus musculus [20]": {"system": "Mus musculus", "assay": "Antiinflammatory activity against DSS-induced colitis C57BL/6 mouse model assessed as reduction in scores of stool consistency and bleeding at 25 to 100 mg/kg, ip administered for 7 days by immunohistochemistry analysis", "type": "functional, organism-based", "settings": "dose 25-100 mg/kg, time 7.0 day"}, "RAW264.7 [21]": {"system": "RAW264.7", "assay": "Antiinflammatory activity against mouse RAW264.7 cells assessed as inhibition of LPS-induced iNOS mRNA expression incubated for 8 hrs in presence of LPS by qRT-PCR analysis", "type": "functional, cell-based", "settings": "dose 0.31-20 µM", "how_it_was_run": "as §1"}}, "note": "The source made the active and inactive calls. The rule behind the calls is not given here."}
{"compound": "C[C@]12CC[C@H]3[C@@H](CC=C4C[C@@H](O)CC[C@@]43C)[C@@H]1CC[C@@H]2C(=O)n1ccnc1", "values": [{"measurement": "Activity", "setting": "RAW264.7 [1]", "value": "Dose-Dependent Effect"}, {"measurement": "Activity", "setting": "Mus musculus [2]", "value": "Active"}, {"measurement": "inhibition", "setting": "RAW264.7 [3]", "value": "Dose-Dependent Effect"}, {"measurement": "Activity", "setting": "Mus musculus [4]", "value": "Active"}, {"measurement": "inhibition", "setting": "RAW264.7 [5]", "value": "Active"}, {"measurement": "Activity", "setting": "RAW264.7 [6]", "value": "Dose-Dependent Effect"}, {"measurement": "Activity", "setting": "RAW264.7 [7]", "value": "Active"}, {"measurement": "Activity", "setting": "Mus musculus [8]", "value": "Active"}, {"measurement": "Activity", "setting": "RAW264.7 [9]", "value": "Active"}, {"measurement": "inhibition", "setting": "RAW264.7 [10]", "value": "Active"}, {"measurement": "Activity", "setting": "RAW264.7 [11]", "value": "inactive"}, {"measurement": "Activity", "setting": "Mus musculus [12]", "value": "Active"}, {"measurement": "Activity", "setting": "RAW264.7 [13]", "value": "Non-Toxic"}, {"measurement": "inhibition", "setting": "RAW264.7 [14]", "value": "Active"}, {"measurement": "inhibition at 20 µM", "setting": "RAW264.7 [15]", "value": 100, "unit": "%"}, {"measurement": "Activity", "setting": "Mus musculus [16]", "value": "Active"}, {"measurement": "IC50", "setting": "RAW264.7 [17]", "value": 6.67, "unit": "µM"}, {"measurement": "Activity", "setting": "Mus musculus [18]", "value": "Active"}, {"measurement": "Activity", "setting": "Mus musculus [19]", "value": "Active"}, {"measurement": "Activity", "setting": "Mus musculus [20]", "value": "Active"}, {"measurement": "Activity", "setting": "RAW264.7 [21]", "value": "Dose-Dependent Effect"}]}
